Measured values of several laboratories.
Lines come from different studies, so protocols differ.
Target: Vascular endothelial growth factor receptor 1 (FLT1, Homo sapiens, UniProt P17948)
Sequence (P17948 827-1158, limits assumed, as in one of the studies): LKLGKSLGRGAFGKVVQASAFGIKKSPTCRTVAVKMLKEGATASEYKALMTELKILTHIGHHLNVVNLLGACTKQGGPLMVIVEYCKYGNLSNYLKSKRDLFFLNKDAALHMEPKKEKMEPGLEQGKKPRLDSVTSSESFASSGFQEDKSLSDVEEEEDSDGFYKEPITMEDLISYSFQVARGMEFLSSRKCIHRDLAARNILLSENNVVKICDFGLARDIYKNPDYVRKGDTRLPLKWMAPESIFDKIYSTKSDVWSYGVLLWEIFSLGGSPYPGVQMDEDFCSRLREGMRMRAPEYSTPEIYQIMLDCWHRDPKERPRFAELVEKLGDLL

CNC(=O)c1cc2c(Oc3ccc(NC(=O)C4(C(=O)Nc5ccc(F)cc5)CC4)cc3)ccnc2cc1OC — IC50 (enzyme activity, inhibitor, radiometric): 13 nM
COc1ccc2c(Oc3ccc4c(C(=O)Nc5ccccc5N)cccc4c3)ccnc2c1 — IC50 (enzyme activity, inhibitor): 8 nM
Cc1ccc(NC(=O)c2ccc(C)c(C(F)(F)F)c2)cc1C#Cc1nn(C2CCC(O)CC2)c2ncnc(N)c12 (centres unmarked) — IC50 (enzyme activity, inhibitor, radiometric): 15 nM
C=CC(=O)Nc1cccc(CN2C(=O)N(c3c(Cl)c(OC)cc(OC)c3Cl)Cc3cnc(NCCCCN(CC)CC)nc32)c1 — Kd (binding, competition with immobilised ligand): 32 nM
CC(C)(C)n1nc(-c2cnc3cc(OC4CC4)ccc3c2)c(C(N)=O)c1N — IC50 (cell-free assay): > 10000 nM
Cc1cnc(-c2ccc(-c3ccc(NC(=O)Nc4c(F)cc(F)cc4F)cc3F)c3c2C(=O)NC3)[nH]1 — Kd (binding, competition with immobilised ligand): 13 nM
CC(C)(C)n1nc(-c2ccc3nc(OC4CC4)ccc3c2)c(C(N)=O)c1N — IC50 (cell-free assay): 8380 nM
Cc1ccc(C(=O)Nc2ccc(Oc3cc4cnn(C)c4cc3-c3cn[nH]c3)c(F)c2)c(=O)n1-c1ccc(F)cc1 — IC50 (enzyme activity in cells, inhibitor): > 1000 nM
